The values that follow come from ChEMBL document CHEMBL4725280, “Structural studies of triazole inhibitors with promising inhibitor effects against antibiotic resistance metallo-β-lactamases” (Bioorg Med Chem, 2020).

pIC50: −log10 of the molar value. The source made the active and inactive calls. The rule behind the calls is not given here. Where only a bound is given, the exact number is not on record here.

GIM-1 protein, sequence (Q704V1 whole entry): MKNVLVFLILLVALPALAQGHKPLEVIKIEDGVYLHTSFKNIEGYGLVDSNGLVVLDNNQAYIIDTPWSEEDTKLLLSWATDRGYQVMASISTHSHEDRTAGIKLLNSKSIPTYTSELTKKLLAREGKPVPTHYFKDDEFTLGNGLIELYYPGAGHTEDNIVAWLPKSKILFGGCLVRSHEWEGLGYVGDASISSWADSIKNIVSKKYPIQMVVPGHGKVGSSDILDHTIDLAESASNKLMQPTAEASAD

The target of the first assay is Beta-lactamase VIM-2 (Pseudomonas aeruginosa, UniProt Q9K2N0). As to the kind of experiment: Inhibition of beta lactamase VIM-2 in Pseudomonas aeruginosa 3015473 in presence of nitrocefin as reporter substrate measured after 5 mins by microplate spectrophotometry analysis.
Conditions: not given
The method, boiled down:
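Purified VIM-2 at 1 nM in 50 mM HEPES pH 7.2 with 100 µM ZnCl2 and 400 µg/ml BSA, preincubated with inhibitor (sixteen concentrations, 0–250 µM) for 5 min at 25 °C. Then 100 µM nitrocefin was added and absorbance was followed at 482 nm. Points were run in triplicate, and IC50 was taken from initial velocities by log[inhibitor]–response fitting.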
Consider `O=S(=O)(NCc1[nH]nnc1CNCc1ccccc1)c1ccc(I)cc1`, for which the IC50 result is recorded as “Nd(Insoluble)”.

The same assay, now with this note: read-out: IC50.
In general, pIC50 refers to the negative decadic logarithm of the IC50, by convention in mol/L. Consider `COc1ccc(CSCc2nn[nH]c2CNS(=O)(=O)c2ccc(I)cc2)cc1`, for which the pIC50 was 4.68.
The same measure, in the same setting: the value for `O=S(=O)(NCc1[nH]nnc1CNC12CC3CC(CC(C3)C1)C2)c1ccc(I)cc1` was 6.80.
Same read-out and setting: as for `CC(=O)OCc1nn[nH]c1CNS(=O)(=O)c1ccc(I)cc1`, the figure is 4.64.
As to `O=S(=O)(NCc1[nH]nnc1CNC(c1ccccc1)(c1ccccc1)c1ccccc1)c1ccc(I)cc1`, the pIC50 was under 3.60.
Still for that read-out and setting: as for `COCc1nn[nH]c1CNS(=O)(=O)c1ccc(I)cc1`, the figure is 4.82; as for `O=S(=O)(NCc1[nH]nnc1CNC1CCCCC1)c1ccc(I)cc1`, 7.17.

A further assay concerns the target GIM-1 protein (Pseudomonas aeruginosa, UniProt Q704V1). Nature of the assay: Inhibition of beta lactamase GIM-1 in Pseudomonas aeruginosa in presence of nitrocefin as reporter substrate measured after 5 mins by microplate spectrophotometry analysis. To be noted: read-out: IC50. In short, it runs like this:
(§1)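 Purified recombinant enzyme (1 nM GIM-1 or NDM-1) in 50 mM HEPES pH 7.2, 100 µM ZnCl2, 400 µg/ml BSA, preincubated with inhibitor at 16 concentrations (0–250 µM) for 5 min at 25 °C. Reporter substrate added at 100 µM: nitrocefin for GIM-1 (A482), imipenem for NDM-1 (A300). Triplicates; IC50 from initial velocities by log[inhibitor]–response fit.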
For `COc1ccc(CSCc2nn[nH]c2CNS(=O)(=O)c2ccc(I)cc2)cc1`, the negative logarithm of the IC50 (pIC50) was 3.64.
The same measure, in the same setting: the value for `O=S(=O)(NCc1[nH]nnc1CNC12CC3CC(CC(C3)C1)C2)c1ccc(I)cc1` was 4.74; that for `CC(=O)OCc1nn[nH]c1CNS(=O)(=O)c1ccc(I)cc1` was 4.32.
On to `O=S(=O)(NCc1[nH]nnc1CNC(c1ccccc1)(c1ccccc1)c1ccccc1)c1ccc(I)cc1`, for which the pIC50 is 3.45.
The same measure, in the same setting: as for `COCc1nn[nH]c1CNS(=O)(=O)c1ccc(I)cc1`, the figure is 3.77; as for `O=S(=O)(NCc1[nH]nnc1CNC1CCCCC1)c1ccc(I)cc1`, 4.16.

System in another assay: not listed separately
As to the kind of experiment: Inhibition of beta lactamase NDM1 in Klebsiella pneumoniae in presence of imipenem as reporter substrate measured after 5 mins by microplate spectrophotometry analysis.
Conditions: not given
The method, boiled down:
as §1
As for `COCc1nn[nH]c1CNS(=O)(=O)c1ccc(I)cc1`, the IC50 entry was “Not Active”.

Staying with this assay, now noted: read-out: IC50.
For the compound `CC(=O)OCc1nn[nH]c1CNS(=O)(=O)c1ccc(I)cc1`, the pIC50 is 3.64.
Same read-out and setting: as for `O=S(=O)(NCc1[nH]nnc1CNC(c1ccccc1)(c1ccccc1)c1ccccc1)c1ccc(I)cc1`, the figure is 4.09; as for `O=S(=O)(NCc1[nH]nnc1CNC1CCCCC1)c1ccc(I)cc1`, 3.83.

For a further assay, the target named is Beta-lactamase VIM-2 (Pseudomonas aeruginosa) (UniProt Q9K2N0). Nature of the assay: Inhibition of Pseudomonas aeruginosa 3015473 beta lactamase VIM-2 transfected in negative Escherichia coli SNO3 cells assessed as substrate hydrolysis using nitrocefin as substrate at 250 uM incubated for 20 mins measured every 1 mins for 3 hrs by cell-based microplate spectrophotometry analysis relative to control.
Conditions: not given
The method, boiled down: (§2)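 E. coli SNO3 (β-lactamase-negative) carrying pET26b(+) with blaVIM-2, blaGIM-1 or blaNDM-1; overnight culture adjusted to OD600 1 in LB, inhibitor 250 µM final, IPTG 0.8 mM final, 37 °C 20 min with shaking to induce. Nitrocefin added (1.6 mM final, in 50 mM HEPES pH 7.2, 100 µM ZnCl2), A482 read each minute for 3 h; duplicates.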
What is called inhibition is the drop in the measured response relative to a control, in per cent. Turning to `COc1ccc(CSCc2nn[nH]c2CNS(=O)(=O)c2ccc(I)cc2)cc1`, the inhibition is 45%.
On the same count and under the same terms, as for `O=S(=O)(NCc1[nH]nnc1CNC12CC3CC(CC(C3)C1)C2)c1ccc(I)cc1`, the figure is 96%; as for `O=S(=O)(NCc1[nH]nnc1CNC(c1ccccc1)(c1ccccc1)c1ccccc1)c1ccc(I)cc1`, 19%.
The same measure, in the same setting: the value for `COCc1nn[nH]c1CNS(=O)(=O)c1ccc(I)cc1` was 51%; that for `O=S(=O)(NCc1[nH]nnc1CNC1CCCCC1)c1ccc(I)cc1` was 95%.

The next assay deals with GIM-1 protein (Pseudomonas aeruginosa) (UniProt Q704V1). As to the kind of experiment: Inhibition of Pseudomonas aeruginosa beta lactamase GIM-1 transfected in negative Escherichia coli SNO3 cells assessed as substrate hydrolysis using nitrocefin as substrate at 250 uM incubated for 20 mins measured every 1 mins for 3 hrs by cell-based microplate spectrophotometry analysis relative to control.
GIM-1 protein (Pseudomonas aeruginosa), sequence (Q704V1 as listed by the source): as the sequence (Q704V1 whole entry) above
Conditions: not given
In short, it runs like this:
as §2
Consider `COc1ccc(CSCc2nn[nH]c2CNS(=O)(=O)c2ccc(I)cc2)cc1`, for which the inhibition was 33%.
`O=S(=O)(NCc1[nH]nnc1CNC12CC3CC(CC(C3)C1)C2)c1ccc(I)cc1`: the inhibition turned out to be 22%.
Turning to `O=S(=O)(NCc1[nH]nnc1CNC(c1ccccc1)(c1ccccc1)c1ccccc1)c1ccc(I)cc1`, the inhibition amounted to 3%.
On to `COCc1nn[nH]c1CNS(=O)(=O)c1ccc(I)cc1`, for which the inhibition was 11%.
`O=S(=O)(NCc1[nH]nnc1CNC1CCCCC1)c1ccc(I)cc1`: the inhibition was found to be 3%.

The subject of another assay is Klebsiella pneumoniae. As to the kind of experiment: Inhibition of Klebsiella pneumonia beta lactamase NDM1 transfected in negative Escherichia coli SNO3 cells assessed as substrate hydrolysis using nitrocefin as substrate at 250 uM incubated for 20 mins measured every 1 mins for 3 hrs by cell-based microplate spectrophotometry analysis relative to control.
Conditions: not given
The method, boiled down: as §2
For `COc1ccc(CSCc2nn[nH]c2CNS(=O)(=O)c2ccc(I)cc2)cc1`, the inhibition turned out to be 34%.
Same read-out and setting: as for `O=S(=O)(NCc1[nH]nnc1CNC12CC3CC(CC(C3)C1)C2)c1ccc(I)cc1`, the figure is 17%.
Still for that read-out and setting: the value for `O=S(=O)(NCc1[nH]nnc1CNC(c1ccccc1)(c1ccccc1)c1ccccc1)c1ccc(I)cc1` was “inactive”; that for `COCc1nn[nH]c1CNS(=O)(=O)c1ccc(I)cc1` was “inactive”.
Turning to `O=S(=O)(NCc1[nH]nnc1CNC1CCCCC1)c1ccc(I)cc1`, the inhibition entry was “inactive”.
